Laboratory results as given in ChEMBL document CHEMBL1155534, “Tetracyclic sulfones as potent gamma-secretase inhibitors: synthesis and structure-activity relationship studies” (Bioorg Med Chem Lett, 2010).
pIC50: −log10 of the molar value.

Key:
[1] = Inhibition of gamma secretase
[2] = Inhibition of gamma-secretase-mediated cleavage of human APP expressed in HEK293 cells assessed as reduction in amyloid beta40 production; type: cell-based
In short: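 HEK293 cells expressing human APP carrying Swedish and London mutations, in fresh medium with inhibitor for 4 h. Aβ40 in conditioned medium measured by ECL; IC50 derived.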

[3] = Inhibition of gamma-secretase-mediated cleavage of human APP expressed in HEK293 cells assessed as reduction in amyloid beta42 production; type: cell-based
[4] = tested on: Mus musculus; experiment: Reduction in amyloid beta 40 level in non-transgenic mouse brain at 10 mg/kg, po; type: ADME, organism-based; parameters: dose 10 mg/kg, route oral; scale not given: the % may be the effect or the level left; settings: in vivo
In short: (§1)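 Non-transgenic mice given 10 mg/kg orally; Aβ40 reduction expressed as percent relative to vehicle controls, mean values (n = 5).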

[5] = molecular target: hERG (KCNH2) (Homo sapiens, UniProt Q12809); experiment: Inhibition of human ERG assessed as rubidium efflux at 5 ug/ml
[6] = Plasma protein binding in human; type: ADME, cell-free; settings: read-out: PPB (converted)
[7] = tested on: Mus musculus; experiment: Reduction in amyloid beta 40 level in non-transgenic mouse plasma at 10 mg/kg, po; type: ADME, organism-based; parameters: dose 10 mg/kg, route oral; scale not given: the % may be the effect or the level left; settings: in vivo; in short: as §1
[8] = Clearance in human hepatocyte pre million cells; type: ADME, cell-based, Liver; settings: hepatocytes

Sequence of hERG (KCNH2) (Q12809 whole entry): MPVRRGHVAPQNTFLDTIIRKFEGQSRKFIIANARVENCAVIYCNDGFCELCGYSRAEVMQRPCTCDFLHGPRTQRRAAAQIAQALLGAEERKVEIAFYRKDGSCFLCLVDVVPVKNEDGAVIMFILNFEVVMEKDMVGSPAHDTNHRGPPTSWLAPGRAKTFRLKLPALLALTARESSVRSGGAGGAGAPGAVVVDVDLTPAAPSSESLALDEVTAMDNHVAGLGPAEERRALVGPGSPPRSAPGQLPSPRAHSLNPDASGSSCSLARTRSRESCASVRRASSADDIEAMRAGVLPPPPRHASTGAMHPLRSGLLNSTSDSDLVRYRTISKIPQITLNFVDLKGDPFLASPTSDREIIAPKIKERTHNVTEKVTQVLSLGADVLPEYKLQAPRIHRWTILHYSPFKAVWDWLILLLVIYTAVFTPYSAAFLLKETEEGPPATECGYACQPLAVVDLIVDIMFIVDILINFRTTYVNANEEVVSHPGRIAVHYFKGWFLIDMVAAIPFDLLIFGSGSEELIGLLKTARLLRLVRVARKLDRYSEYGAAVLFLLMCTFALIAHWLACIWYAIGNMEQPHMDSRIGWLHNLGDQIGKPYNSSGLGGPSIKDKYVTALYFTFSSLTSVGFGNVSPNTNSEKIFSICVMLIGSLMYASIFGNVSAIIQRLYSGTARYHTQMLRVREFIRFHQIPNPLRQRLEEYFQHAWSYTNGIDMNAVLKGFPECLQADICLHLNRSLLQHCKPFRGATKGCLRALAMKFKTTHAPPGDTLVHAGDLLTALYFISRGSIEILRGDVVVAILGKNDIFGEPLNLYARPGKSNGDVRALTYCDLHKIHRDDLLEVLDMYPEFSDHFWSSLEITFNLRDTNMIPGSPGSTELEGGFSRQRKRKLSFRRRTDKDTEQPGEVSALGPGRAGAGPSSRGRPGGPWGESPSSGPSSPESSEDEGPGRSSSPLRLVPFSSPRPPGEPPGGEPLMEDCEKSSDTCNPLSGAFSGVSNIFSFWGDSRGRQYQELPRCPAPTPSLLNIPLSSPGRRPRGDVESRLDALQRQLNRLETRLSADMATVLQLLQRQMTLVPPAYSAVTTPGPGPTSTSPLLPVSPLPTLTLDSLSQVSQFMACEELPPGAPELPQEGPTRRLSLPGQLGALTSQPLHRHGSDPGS

Compound | pIC50 [1] | pIC50 [2] | pIC50 [3] | Activity [4] | inhibition at 5 ug/ml [5] | fraction unbound [6] | Activity [7] | hepatocyte CLint [8]
O=S1(=O)CC[C@@H]2[C@@H](CC[C@@]3(S(=O)(=O)c4ccc(C(F)(F)F)cc4)c4c(F)ccc(F)c4OC[C@@H]23)N1 | 7.52 |  |  |  |  |  |  | 
CCCC1C[C@@H]2[C@@H](CC[C@@]3(S(=O)(=O)c4ccc(C(F)(F)F)cc4)c4c(F)ccc(F)c4OC[C@@H]23)NS1(=O)=O (stereo not given in full) | 8.26 | 8.52 | 9.00 |  |  |  |  | 
C=CCC1C[C@@H]2[C@@H](CC[C@@]3(S(=O)(=O)c4ccc(C(F)(F)F)cc4)c4c(F)ccc(F)c4OC[C@@H]23)NS1(=O)=O (stereo not given in full) | 8.11 | 8.15 | 8.70 |  |  |  |  | 
COCC1C[C@@H]2[C@@H](CC[C@@]3(S(=O)(=O)c4ccc(C(F)(F)F)cc4)c4c(F)ccc(F)c4OC[C@@H]23)NS1(=O)=O (stereo not given in full) | 8.05 | 8.11 | 8.10 |  |  |  |  | 
C/C=C/CC1C[C@@H]2[C@@H](CC[C@@]3(S(=O)(=O)c4ccc(C(F)(F)F)cc4)c4c(F)ccc(F)c4OC[C@@H]23)NS1(=O)=O (stereo not given in full) | 7.84 |  |  |  |  |  |  | 
O=S1(=O)N[C@@H]2CC[C@@]3(S(=O)(=O)c4ccc(C(F)(F)F)cc4)c4c(F)ccc(F)c4OC[C@H]3[C@@H]2CC1C/C=C/c1ccccc1 (stereo not given in full) | 7.22 |  |  |  |  |  |  | 
O=C(O)CC1C[C@@H]2[C@@H](CC[C@@]3(S(=O)(=O)c4ccc(C(F)(F)F)cc4)c4c(F)ccc(F)c4OC[C@@H]23)NS1(=O)=O (stereo not given in full) | 7.32 | 6.03 | 5.92 |  |  |  |  | 
NC(=O)CC1C[C@@H]2[C@@H](CC[C@@]3(S(=O)(=O)c4ccc(C(F)(F)F)cc4)c4c(F)ccc(F)c4OC[C@@H]23)NS1(=O)=O (stereo not given in full) |  |  | 8.40 |  |  |  |  | 
O=S1(=O)N[C@@H]2CC[C@@]3(S(=O)(=O)c4ccc(C(F)(F)F)cc4)c4c(F)ccc(F)c4OC[C@H]3[C@@H]2CC1CCCO (stereo not given in full) | 8.02 | 8.42 | 8.31 |  |  |  |  | 
O=C(O)CCC1C[C@@H]2[C@@H](CC[C@@]3(S(=O)(=O)c4ccc(C(F)(F)F)cc4)c4c(F)ccc(F)c4OC[C@@H]23)NS1(=O)=O (stereo not given in full) | 7.77 | 7.39 | 7.19 |  |  |  |  | 
O=S1(=O)N[C@@H]2CC[C@@]3(S(=O)(=O)c4ccc(C(F)(F)F)cc4)c4c(F)ccc(F)c4OC[C@H]3[C@@H]2CC1CCN1CCCC1 (stereo not given in full) | 7.34 |  |  |  |  |  |  | 
O=S1(=O)N[C@@H]2CC[C@@]3(S(=O)(=O)c4ccc(C(F)(F)F)cc4)c4c(F)ccc(F)c4OC[C@H]3[C@@H]2CC1CCN1CCOCC1 (stereo not given in full) | 7.32 |  |  |  |  |  |  | 
C[C@@H]1C[C@@H]2[C@@H](CC[C@@]3(S(=O)(=O)c4ccc(C(F)(F)F)cc4)c4c(F)ccc(F)c4OC[C@@H]23)NS1(=O)=O | 8.80 | 9.00 | 9.30 | 57% | 4% | 0.027 | 72% | 0.4 µL/min/1e6 cells
CC[C@@H]1C[C@@H]2[C@@H](CC[C@@]3(S(=O)(=O)c4ccc(C(F)(F)F)cc4)c4c(F)ccc(F)c4OC[C@@H]23)NS1(=O)=O | 8.72 | 8.30 | 8.70 | 42% | 10% | 0.019 | 84% | 0.3 µL/min/1e6 cells
